According to ChEMBL document CHEMBL2163304, “Strynuxlines A and B, alkaloids with an unprecedented carbon skeleton from Strychnos nux-vomica” (J Nat Prod, 2012):

How the values were obtained:
Format in all cases: functional, cell-based
SW480 = test: Cytotoxicity against human SW480 cells after 48 hrs by MTT assay; settings: SW480, 48 h
Outline: (§1)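 Human tumour cells were seeded in 96-well plates at an initial density of 1 × 10^5 cells/mL. Adherent lines were allowed to attach for 12 h before dosing, and HL-60 suspension cells were seeded just before dosing. Cells were exposed to […], 0.32, 1.6, 8 and 40 μM for 48 h, in triplicate, with cisplatin and paclitaxel as positive controls. Viability was read by MTT and growth curves were plotted.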

MCF7 = test: Cytotoxicity against human MCF7 cells after 48 hrs by MTT assay; settings: MCF7, 48 h; outline: as §1
A549 = test: Cytotoxicity against human A549 cells after 48 hrs by MTT assay; settings: A549, 48 h; outline: as §1
SMMC-7721 = test: Cytotoxicity against human SMMC7721 cells after 48 hrs by MTT assay; settings: SMMC-7721, 48 h; outline: as §1
HL-60 = test: Cytotoxicity against human HL60 cells after 48 hrs by MTT assay; settings: HL-60, 48 h; outline: as §1

Structure (SMILES) | IC50 (SW480) | IC50 (MCF7) | IC50 (A549) | IC50 (SMMC-7721) | IC50 (HL-60)
O=C1C[C@@H]2OCC=C3C[N+]4([O-])CC[C@]56c7ccccc7N1[C@H]5[C@H]2[C@H]3C[C@@H]64 (stereo not given in full) | > 40 µM | > 40 µM | > 40 µM | > 40 µM | > 40 µM
COc1ccc2c(c1)[C@@]13CCN4CC5=CCO[C@H]6CC(=O)N2[C@H]1[C@H]6[C@H]5C[C@H]43 | > 40 µM | > 40 µM | > 40 µM | > 40 µM | > 40 µM
COC1=C2CN(C)CC[C@]34C(=O)C[C@@H]2[C@H]2[C@H](CC(=O)N(c5ccccc53)[C@@H]24)OC1 | > 40 µM | > 40 µM | > 40 µM | > 40 µM | > 40 µM
COc1ccc2c(c1)N1C(=O)C[C@@H]3OCC=C4CN5CC[C@]26[C@@H]5C[C@@H]4[C@@H]3[C@H]16 | > 40 µM | > 40 µM | > 40 µM | > 40 µM | > 40 µM
COc1cc2c(cc1OC)[C@@]13CC[N+]4([O-])CC5=CCO[C@H]6CC(=O)N2[C@H]1[C@H]6[C@H]5C[C@@H]34 (stereo not given in full) | > 40 µM | > 40 µM | > 40 µM | > 40 µM | > 40 µM
C/C=C1/CN2CC[C@@]34c5ccccc5N5/C=C6/[C@H]7C[C@@H]8N(CC[C@@]89c8ccccc8N(/C=C(/[C@H]1C[C@H]23)[C@H]54)[C@@H]69)C/C7=C/C [BISNORDIHYDROTOXIFERINE] | > 40 µM | > 40 µM | > 40 µM | > 40 µM | > 40 µM
COc1cc2c(cc1OC)[C@@]13CCN4CC5=CCO[C@H]6CC(=O)N2[C@H]1[C@H]6[C@H]5C[C@H]43 [BRUCINE] | > 40 µM | > 40 µM | > 40 µM | > 40 µM | > 40 µM
CN1CC[C@]23C(=O)C[C@H]4C(=CCO[C@H]5CC(=O)N(c6ccccc62)[C@H]3[C@H]54)C1 [ICAJINE] | > 40 µM | > 40 µM | > 40 µM | > 40 µM | > 40 µM
COc1cc2c(cc1OC)[C@]13CCN4C/C(=C/CO)[C@H](C[C@H]41)C1=CCC(=O)N2[C@@H]13 [ISOBRUCINE] | > 40 µM | > 40 µM | > 40 µM | > 40 µM | > 40 µM
O=C1CC=C2[C@H]3C[C@@H]4N(CC[C@@]45c4ccccc4N1[C@@H]25)C/C3=C/CO [ISOSTRYCHNINE] | > 40 µM | > 40 µM | > 40 µM | > 40 µM | > 40 µM
COc1cc2c(cc1OC)[C@@]13CCN(C)CC4=CCO[C@H]5CC(=O)N2[C@H]1[C@H]5[C@H]4CC3=O [NOVACINE] | > 40 µM | > 40 µM | > 40 µM | > 40 µM | > 40 µM
COc1cc2c(cc1OC)[C@@]13CCN4CC5=CCO[C@H]6CC(=O)N2[C@H]1[C@H]6[C@H]5C[C@]43O [PSEUDOBRUCINE] | > 40 µM | > 40 µM | > 40 µM | > 40 µM | > 40 µM
O=C1C[C@@H]2OCC=C3CN4CC[C@]56c7ccccc7N1[C@H]5[C@H]2[C@H]3C[C@]46O [PSEUDOSTRYCHNINE] | > 40 µM | > 40 µM | > 40 µM | > 40 µM | > 40 µM
C[N+]12CC[C@@]34c5ccccc5N5C(=O)C[C@@H]6OCC=C(C1)[C@H](C[C@@H]32)[C@@H]6[C@H]54 (stereo not given in full) [STRYCHNINE METHIODIDE] | > 40 µM | > 40 µM | > 40 µM | > 40 µM | > 40 µM
O=C1C[C@@H]2OCC=C3CN4CC[C@]56c7ccccc7N1[C@H]5[C@H]2[C@H]3C[C@H]46 [STRYCHNINE] | > 40 µM | > 40 µM | > 40 µM | > 40 µM | > 40 µM
COc1cc2c3c4n(c2cc1OC)C(=O)C[C@@H]1OCC=C2CN(CC3)C(=O)C[C@@H]2[C@H]41 [STRYNUXLINE A] | 13.3 µM | 12.2 µM | 17.1 µM | 9.4 µM | 7.15 µM
O=C1C[C@H]2C3=CCO[C@H]4CC(=O)n5c(c(c6ccccc65)CCN1C3)[C@H]42 [STRYNUXLINE B] | 19 µM | 11.2 µM | 18.1 µM | 15.7 µM | 16.5 µM
CN1CC[C@]23C(=O)C[C@H]4C(=CCO[C@H]5CC(=O)N(c6c(O)cccc62)[C@H]3[C@H]54)C1 [VOMICINE] | > 40 µM | > 40 µM | > 40 µM | > 40 µM | > 40 µM
